Reference: ChEMBL document CHEMBL3351250, “Modified salicylanilide and 3-phenyl-2H-benzo[e][1,3]oxazine-2,4(3H)-dione derivatives as novel inhibitors of osteoclast differentiation and bone resorption” (J Med Chem, 2014)

Key:
RAW264.7 = assay: Inhibition of RANKL-induced osteoclastogenesis in mouse RAW264.7 cells assessed as TRAP+ multinucleated cells level at 10 uM incubated for 4 days by TRAP staining assay; assay type: functional; parameters: scale not given: the % may be the effect or the level left
Outline: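 Cells plated at 1 × 10³ (96-well) or 5 × 10⁴ (48-well) in α-MEM with 10% FBS, 2 mM […], 100 ng/mL recombinant murine RANKL and compound for 4 days; medium changed on day 2. Fixed in acetone/citrate/formaldehyde for 5 min and TRAP-stained. TRAP⁺ cells with >5 nuclei counted by light microscopy, expressed as % of the RANKL-only group.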

[1] = Cytotoxicity against mouse RAW264.7 cells assessed as survival rate at 10 uM after 24 hrs by MTT assay; assay type: cell-based; details: read-out: Activity
Outline: (§1)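 Cells at 1 × 10⁴/well in DMEM + 10% FBS, exposed to compounds for 24 h at 37 °C, 5% CO₂. After PBS washes, MTT (0.5 mg/mL in medium) added for 1 h at 37 °C; formazan dissolved in DMSO, absorbance read at 540 nm. Viability expressed as % of DMSO control; CC₅₀ is the concentration giving 50% loss of mean viability (N = 3).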

[2] = Cytotoxicity against mouse RAW264.7 cells assessed as reduction in survival rate after 24 hrs by MTT assay; assay type: cell-based; outline: as §1

SMILES | Activity (RAW264.7) [%] | viability at 24 h, 10 µM [1] [%] | CC50 at 24 h [2] [µM]
COc1ccc2c(=O)n(-c3ccc(F)cc3F)c(=O)oc2c1 | 67.5 | 90.9 | > 40
O=C(O)c1ccccc1O [SALICYLIC ACID] |  |  | > 40
O=C(Nc1ccc(Cl)cc1F)c1ccccc1 | 77.9 | 105 | > 40
COc1ccc(C(=O)Nc2ccc(I)cc2F)c(O)c1 | 39.4 | 94.4 | 27.6
COc1ccc(C(=O)Nc2ccc(I)cc2F)c(OCc2ccc(F)cc2F)c1 | 51.3 | 104 | 36.8
COc1ccc(C(=O)Nc2ccc(F)cc2F)c(O)c1 | 74.9 | 89.7 | > 40
COc1ccc2c(=O)n(-c3ccc(Cl)cc3F)c(=O)oc2c1 | 36 | 100 | > 40
O=C(Nc1ccc(F)cc1F)c1ccccc1OCc1ccc(F)cc1F | 97.6 | 101 | > 40
O=C(Nc1ccc(-c2ccc(F)cc2F)cc1F)c1ccccc1O | 100.1 | 102 | 28.6
COc1ccccc1C(=O)Nc1ccc(Cl)cc1F | 86 | 102 | > 40
COc1ccc2c(=O)n(-c3ccc(I)cc3F)c(=O)oc2c1 | 44.4 | 103 | 30.1
COc1ccc(C(=O)Nc2ccc(Cl)cc2F)c(OCc2ccc(F)cc2F)c1 | 68.7 | 107 | > 40
O=C(Nc1ccc(-c2ccc(Cl)cc2Cl)cc1F)c1ccccc1O | 91.2 | 105 | 29.8
COc1ccccc1C(=O)Nc1ccc(F)cc1F | 89.1 | 108 | > 40
O=C(Nc1ccc(I)cc1F)c1ccccc1O | 70.6 | 96.7 | 23.3
O=C(Nc1ccc(F)cc1F)c1ccccc1 | 75.2 | 105 | > 40
COc1ccc(C(=O)Nc2ccc(-c3ccc(Cl)cc3F)cc2F)c(O)c1 | 60.6 | 44.5 | 
O=C(Nc1ccc(I)cc1F)c1ccccc1OCc1ccc(F)cc1F | 85.5 | 85 | 32.6
